Consider one compound from ChEMBL document CHEMBL3526048, “In vitro metabolism of rivoglitazone, a novel peroxisome proliferator-activated receptor γ agonist, in rat, monkey, and human liver microsomes and freshly isolated hepatocytes” (Drug Metab Dispos, 2011).

For one data set, the target named is Cytochrome P450 2C9 (Homo sapiens, UniProt P11712). The experiment in a line: Activity of human CYP2C9 expressed in microsomes isolated from baculovirus infected insect cell assessed as enzyme-mediated 3-(4-((6-methoxy-1-methyl-1H-benzo[d]imidazol-2-yl)methoxy)phenyl)-2-(methylthio)propanoic acid formation at 20 uM after 2 hrs by radio-HPLC/LC-MS/MS analysis in presence of NADPH-generating system/SAM and UDPGA/SAM. It is filed as ADME.

Data set [1] can be described thus: Drug metabolism in cynomolgus monkey liver microsomes assessed as formation of 2-amino-3-((1-carboxy-2-(4-((6-methoxy-1-methyl-1H-benzo[d]imidazol-2-yl)methoxy)phenyl)ethyl)disulfanyl)propanoic acid at 20 uM by radio-HPLC/LC-MS/MS analysis. Format: ADME, Macaca fascicularis. Background: Liver microsomes are vesicles of endoplasmic reticulum, rich in cytochrome P450 enzymes.

Data set [2] is described as follows: Drug metabolism in human hepatocytes assessed as formation of 2-mercapto-3-(4-((6-methoxy-1-methyl-1H-benzo[d]imidazol-2-yl)methoxy)phenyl)propanamide at 30 uM after 3 hrs by radio-HPLC/LC-MS/MS analysis in presence of NADPH-generating system and NADPH-generating system/SAM. Format: ADME, cell-based, Hepatocyte.
The target in a further data set is Cytochrome P450 3A4 (Homo sapiens, UniProt P08684). The experiment in a line: Activity of human CYP3A4 expressed in microsomes isolated from baculovirus infected insect cell assessed as enzyme-mediated 5-(4-((6-methoxy-1H-benzo[d]imidazol-2-yl)methoxy)benzyl)thiazolidine-2,4-dione formation at 20 uM after 2 hrs by radio-HPLC/LC-MS/MS analysis in presence of NADPH-generating system and NADPH-generating system/SAM. It is filed as ADME.

The subject of data set [3] is Liver microsome. In words: Drug metabolism in human liver microsomes assessed as formation of 5-(4-((6-hydroxy-1-methyl-1H-benzo[d]imidazol-2-yl)methoxy)benzyl)thiazolidine-2,4-dione at 20 uM after 2 hrs by radio-HPLC/LC-MS/MS analysis in presence of NADPH-generating system and NADPH-generating system/SAM. Format: ADME.
Data set [4] relates to Liver microsome. The experiment in a line: Drug metabolism in human liver microsomes assessed as formation of 5-(4-((6-methoxy-1H-benzo[d]imidazol-2-yl)methoxy)benzyl)thiazolidine-2,4-dione at 20 uM after 2 hrs by radio-HPLC/LC-MS/MS analysis in presence of NADPH-generating system and NADPH-generating system/SAM. It is filed as ADME.
In data set [5] the target is T1, UDP-glucuronosyltransferase 2B7 (Homo sapiens, UniProt P16662).
T1 sequence (P16662 whole entry): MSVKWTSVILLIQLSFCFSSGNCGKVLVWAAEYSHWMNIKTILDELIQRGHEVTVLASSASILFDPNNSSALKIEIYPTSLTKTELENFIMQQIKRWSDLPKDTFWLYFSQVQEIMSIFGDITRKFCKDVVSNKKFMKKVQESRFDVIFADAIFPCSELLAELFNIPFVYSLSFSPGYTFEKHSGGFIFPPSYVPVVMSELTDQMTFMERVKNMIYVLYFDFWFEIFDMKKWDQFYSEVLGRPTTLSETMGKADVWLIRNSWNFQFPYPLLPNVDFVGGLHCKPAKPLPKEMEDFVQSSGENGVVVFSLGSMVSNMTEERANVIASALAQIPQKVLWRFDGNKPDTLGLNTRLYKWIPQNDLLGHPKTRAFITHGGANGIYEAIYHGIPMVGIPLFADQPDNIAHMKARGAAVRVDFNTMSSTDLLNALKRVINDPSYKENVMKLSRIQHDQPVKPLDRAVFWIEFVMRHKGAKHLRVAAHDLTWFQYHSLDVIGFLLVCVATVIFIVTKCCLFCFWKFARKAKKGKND
In words: Activity of human UGT2B7 expressed in microsomes isolated from baculovirus infected insect cell assessed as enzyme-mediated 2-mercapto-3-(4-((6-methoxy-1-methyl-1H-benzo[d]imidazol-2-yl)methoxy)phenyl)propanamide formation at 20 uM after 4 hrs by radio-HPLC/LC-MS/MS analysis in presence of NADPH-generating system and NADPH-generating system/SAM in presence of UDPGA and UDPGA/SAM. It is filed as ADME.

Data set [6] concerns the target T2, UDP-glucuronosyltransferase 1A10 (Homo sapiens, UniProt Q9HAW8).
T2 sequence (Q9HAW8 whole entry): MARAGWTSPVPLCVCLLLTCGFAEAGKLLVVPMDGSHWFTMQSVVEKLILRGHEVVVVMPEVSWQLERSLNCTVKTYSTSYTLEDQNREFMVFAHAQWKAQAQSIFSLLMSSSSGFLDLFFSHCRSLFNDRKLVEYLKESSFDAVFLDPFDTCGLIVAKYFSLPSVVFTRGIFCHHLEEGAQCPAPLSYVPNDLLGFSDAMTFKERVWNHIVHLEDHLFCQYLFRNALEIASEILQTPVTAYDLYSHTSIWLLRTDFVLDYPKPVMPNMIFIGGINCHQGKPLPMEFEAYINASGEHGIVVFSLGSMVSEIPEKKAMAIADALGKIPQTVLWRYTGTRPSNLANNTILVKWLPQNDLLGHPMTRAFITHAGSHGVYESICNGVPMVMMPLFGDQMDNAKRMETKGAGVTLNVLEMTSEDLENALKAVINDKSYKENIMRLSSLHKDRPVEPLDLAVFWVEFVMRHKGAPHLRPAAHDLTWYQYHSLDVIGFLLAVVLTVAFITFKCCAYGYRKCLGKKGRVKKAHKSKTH
In words: Activity of human UGT1A10 expressed in microsomes isolated from baculovirus infected insect cell assessed as enzyme-mediated (2S,3S,4S,5R,6R)-3,4,5-trihydroxy-6-(5-(4-((6-methoxy-1-methyl-1H-benzo[d]imidazol-2-yl)methoxy)benzyl)-2,4-dioxothiazolidin-3-yl)tetrahydro-2H-pyran-2-carboxylic acid formation at 20 uM after 4 hrs by radio-HPLC/LC-MS/MS analysis in presence of UDPGA. It is filed as ADME. The essentials: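 Alamethicin (50 μg/mg protein, 15 min on ice) pretreated expressed human UGT microsomes (1 mg/ml protein) from baculovirus-infected insect cells. Incubation with [¹⁴C]rivoglitazone (20 μM) in 100 mM Tris-HCl (pH 7.5) with 10 mM MgCl₂, started by 5 mM UDPGA, 4 h at 37°C with shaking. UGT insect-cell control supersomes were run alongside. Acetonitrile stop, concentrated supernatant analysed by radio-HPLC, LC-MS and LC-MS/MS.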

Sequence of Cytochrome P450 3A4 (P08684 whole entry): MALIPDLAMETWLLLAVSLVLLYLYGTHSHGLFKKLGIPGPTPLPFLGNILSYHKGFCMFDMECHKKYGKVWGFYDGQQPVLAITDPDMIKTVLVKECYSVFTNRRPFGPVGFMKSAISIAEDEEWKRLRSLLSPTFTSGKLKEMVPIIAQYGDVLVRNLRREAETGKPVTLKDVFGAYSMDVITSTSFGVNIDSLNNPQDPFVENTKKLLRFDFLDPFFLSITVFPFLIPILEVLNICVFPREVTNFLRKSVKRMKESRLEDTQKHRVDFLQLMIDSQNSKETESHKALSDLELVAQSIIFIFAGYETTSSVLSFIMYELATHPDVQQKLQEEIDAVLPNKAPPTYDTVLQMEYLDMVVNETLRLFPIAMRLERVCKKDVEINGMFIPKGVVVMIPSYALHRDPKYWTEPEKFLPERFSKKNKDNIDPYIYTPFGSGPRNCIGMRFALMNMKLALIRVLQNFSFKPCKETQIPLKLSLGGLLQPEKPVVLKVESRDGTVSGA
Sequence of Cytochrome P450 2C9 (P11712 whole entry): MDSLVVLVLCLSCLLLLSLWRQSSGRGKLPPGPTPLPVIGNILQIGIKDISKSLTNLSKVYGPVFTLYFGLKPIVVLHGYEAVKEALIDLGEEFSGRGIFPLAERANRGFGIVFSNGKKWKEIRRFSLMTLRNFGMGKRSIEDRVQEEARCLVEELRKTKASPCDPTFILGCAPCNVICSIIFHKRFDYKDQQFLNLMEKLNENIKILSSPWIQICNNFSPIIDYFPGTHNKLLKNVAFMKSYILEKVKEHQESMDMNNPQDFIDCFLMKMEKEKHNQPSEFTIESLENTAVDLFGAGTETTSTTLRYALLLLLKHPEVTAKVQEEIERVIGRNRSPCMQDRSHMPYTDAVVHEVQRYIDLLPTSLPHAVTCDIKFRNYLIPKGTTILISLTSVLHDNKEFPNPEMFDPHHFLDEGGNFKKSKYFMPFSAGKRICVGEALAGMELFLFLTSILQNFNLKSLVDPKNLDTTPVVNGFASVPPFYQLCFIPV

For `COc1ccc2nc(COc3ccc(C[14CH]4SC(=O)NC4=O)cc3)n(C)c2c1.Cl` (racemic), the Drug metabolism result on Cytochrome P450 2C9 is on record as “metabolite_not_detected”; in data set [1], “metabolite_not_detected”; in data set [2], “metabolite_not_detected”; on Cytochrome P450 3A4, “metabolite_detected”; in the data set on Liver microsome [3] it was “metabolite_detected”; in the data set with Liver microsome [4], “metabolite_detected”. Also, the Drug metabolism entry in data set [5] and in data set [6] was “metabolite_not_detected” in each case.
